The values below come from the array DNA melting data of Ke et al. (doi:10.1101/2024.01.08.574731).

A short description of data set [1]: folding enthalpy; higher = less favourable; fluorescence melt of hairpins on a sequencing array, two-state fit. Particulars: sodium 0.088 M. A digest of the protocol: (§1)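 In 50 mM Na-HEPES pH 8.0 containing 25 mM NaCl, hairpins from the library on a sequenced MiSeq flow cell were imaged for Cy3 fluorescence at 2.5 °C steps up to 60 °C, with Cy3 and quencher oligos annealed. After normalisation to pre-quench Cy3 and to control constructs, two-state fits with bootstrapping gave melting temperature and folding enthalpy. Four replicates were combined by inverse-variance weighting, and fitted temperatures were shifted up by 9.35 °C to match UV melts.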

Data set [2] can be described thus: melting temperature; fluorescence melt of hairpins on a sequencing array, two-state fit, raised by 9.35 °C to match UV melts. The following applies: sodium 0.088 M. Put shortly:
as §1

Turning to GATCGTCGGCACGATC ((((((....)))))), the folding enthalpy in data set [1] is -21.4 kcal/mol. The Tm in data set [2] turned out to be 53 °C.

As for GATCATGAATATGATC ((((((....)))))), in data set [1], the folding enthalpy is -46.8 kcal/mol. For the same sequence, the Tm in data set [2] came out at 54.5 °C.

For the sequence GATCTACCCCTAGATC ((((((....)))))), the folding enthalpy in data set [1] is -38.4 kcal/mol. In data set [2], the Tm came out at 39.9 °C.

Take GCGGGCGGAAACGCCCAC (.(((((....))))).): the folding enthalpy in data set [1] is -8.92 kcal/mol. In data set [2], the Tm worked out at 57.2 °C.

As for GATCACGCGTGTGATC ((((((....)))))), the folding enthalpy in data set [1] is -38.7 kcal/mol. In data set [2], the Tm is 56.5 °C.

Regarding GATCTGTAGACAGATC ((((((....)))))), in data set [1], the folding enthalpy is -35.5 kcal/mol. In data set [2], the Tm amounted to 50.8 °C.

As for CGGGTCGGAAACGATCCG (((.(((....))).))), the folding enthalpy in data set [1] is -45.1 kcal/mol. The Tm in data set [2] was found to be 58 °C.

With GACGTGGGAAACCGCGTC ((((.((....)).)))), the folding enthalpy in data set [1] is -43.8 kcal/mol. In addition, in data set [2], the Tm is 61.5 °C.

Turning to GTAATTGGAAACAATCAC ((.((((....)))).)), the folding enthalpy in data set [1] is -11.6 kcal/mol. Also, the Tm in data set [2] was 27.4 °C.

As for GTTGCCGGAAACGACAAC ((((.((....)).)))), the folding enthalpy in data set [1] was -28 kcal/mol. Besides, the Tm in data set [2] came to 48.5 °C.

For the sequence GTTTAAGGAAACTTAAGC (.(((((....))))).), in data set [1], the folding enthalpy is -13.9 kcal/mol. The Tm in data set [2] came to 32.4 °C.

As for GGATTTGGAAACAAATTC (.(((((....))))).), the folding enthalpy in data set [1] is -28.1 kcal/mol. For the same sequence, the Tm in data set [2] is 40.1 °C.

As for GTTGGGGCGAAAGCCAAC (((..(((....)))))), in data set [1], the folding enthalpy is -16.5 kcal/mol. Besides, the Tm in data set [2] stood at 46 °C.

On to GCTACCGAAAGGTCAGC ((((((....))).))), for which, in data set [1], the folding enthalpy is -21.4 kcal/mol. Moreover, the Tm in data set [2] was found to be 48.7 °C.

GCTTTACGAAAGTATAGC (((.(((....))).))): the folding enthalpy in data set [1] is -34.1 kcal/mol. Moreover, the Tm in data set [2] was 47 °C.

As to GTAACCGAAAGGTGATAC ((((((....)))..))), the folding enthalpy in data set [1] was -12.9 kcal/mol. Moreover, the Tm in data set [2] is 30.7 °C.

For the sequence GATCACGAAAGTGTATC ((((((....))).))), in data set [1], the folding enthalpy was -20.6 kcal/mol. Also, the Tm in data set [2] came out at 44 °C.

Regarding GATTCCGAAAGGAAATC ((((((....))).))), the folding enthalpy in data set [1] was -21.4 kcal/mol. Also, the Tm in data set [2] came out at 41.5 °C.

In the case of GTTTCCGAAAGGAATAAC ((((((....)))..))), the folding enthalpy in data set [1] is -12 kcal/mol. For the same sequence, the Tm in data set [2] came out at 30.2 °C.

With GACTGCGGAAACGCAGCC (.(((((....))))).), in data set [1], the folding enthalpy was -11.2 kcal/mol. Besides, the Tm in data set [2] is 52 °C.

Turning to GCTATACGAAAGTAAAGC (((.(((....))).))), in data set [1], the folding enthalpy is -28 kcal/mol. The Tm in data set [2] is 42.8 °C.

On to GTTTTCCGAAAGGACAAC (((.(((....))).))), for which the folding enthalpy in data set [1] was -25.8 kcal/mol. In data set [2], the Tm is 41.7 °C.

For the sequence GCTTCGGGAAACCGAGGC ((.((((....)))).)), the folding enthalpy in data set [1] was -42.3 kcal/mol. Also, in data set [2], the Tm stood at 53.5 °C.

For the sequence GATCGGAGATCCGATC ((((((....)))))), the folding enthalpy in data set [1] is -27.6 kcal/mol. The Tm in data set [2] came out at 56 °C.

Consider GTTTCAGGAAACTGAAGC (.(((((....))))).), for which the folding enthalpy in data set [1] was -22.2 kcal/mol. The Tm in data set [2] came out at 38.9 °C.

On to GATCATTGCTATGATC ((((((....)))))), for which the folding enthalpy in data set [1] is -36 kcal/mol. Besides, the Tm in data set [2] is 47.8 °C.

GTCGCGGGAAACCGTGGC (.(.(((....))).).): in data set [1], the folding enthalpy was -28.5 kcal/mol. For the same sequence, the Tm in data set [2] was 50.3 °C.

Regarding GACAAAGGAAACTTCGTC (((.(((....))).))), the folding enthalpy in data set [1] was -17 kcal/mol. Besides, the Tm in data set [2] came to 26.7 °C.

On to GCGTTGAGACGC ((((....)))), for which the folding enthalpy in data set [1] was -29.7 kcal/mol. The Tm in data set [2] was 56.6 °C.

For GGCACAGGAAACTGTACC ((.((((....)))).)), in data set [1], the folding enthalpy is -29.6 kcal/mol. In data set [2], the Tm came out at 44.3 °C.

As for GTGTCCGCGAAAGCGCAC (((..(((....)))))), the folding enthalpy in data set [1] is -14.1 kcal/mol. Besides, in data set [2], the Tm is 40.5 °C.

Turning to GCTCGCACGAAAGTGAGC (((..(((....)))))), in data set [1], the folding enthalpy is -21.2 kcal/mol. Moreover, in data set [2], the Tm came to 49.6 °C.

On to GTGTTTGGAAACAAATGC (..((((....))))..), for which the folding enthalpy in data set [1] was -21.7 kcal/mol. Besides, the Tm in data set [2] came to 34.8 °C.

As to GCATCGGAAACGATGC ((((((....)))))), the folding enthalpy in data set [1] was -35.8 kcal/mol. Also, in data set [2], the Tm was found to be 68.6 °C.

Consider GTTTCTCGAAAGAGCAAC (((.(((....))).))), for which the folding enthalpy in data set [1] is -23.6 kcal/mol. Besides, the Tm in data set [2] was 36.4 °C.

GGTCGCGAAAGCGAGACC ((((((....)))..))): the folding enthalpy in data set [1] was -13.5 kcal/mol. Besides, the Tm in data set [2] turned out to be 51.6 °C.

In the case of GTTTTTCGAAAGAACAAC (((.(((....))).))), the folding enthalpy in data set [1] is -17.8 kcal/mol. Also, the Tm in data set [2] worked out at 34.3 °C.
